Assay results taken from publication PMC6626684 (Biochemical and biophysical research communications, 2019).

Columns and labels:
WT mTRPV1 = WT mTRPV1 (Mus musculus, UniProt Q704Y3); assay: Live-cell calcium fluorescence imaging; format: cell-based
WT TRPV1 [1] = target: T1, WT TRPV1 (Mus musculus, UniProt Q704Y3); conditions: mTRPV1; cited from earlier work
TRPV1 E571A = TRPV1 E571A (Mus musculus, UniProt Q704Y3, E571A); assay: Single-channel inside-out patch-clamp recording, E571A mutant; format: cell-based; conditions: for Hill slope factor: electrophysiology, E571A
Sequence of TRPV1 E571A (Q704Y3 whole entry E571A): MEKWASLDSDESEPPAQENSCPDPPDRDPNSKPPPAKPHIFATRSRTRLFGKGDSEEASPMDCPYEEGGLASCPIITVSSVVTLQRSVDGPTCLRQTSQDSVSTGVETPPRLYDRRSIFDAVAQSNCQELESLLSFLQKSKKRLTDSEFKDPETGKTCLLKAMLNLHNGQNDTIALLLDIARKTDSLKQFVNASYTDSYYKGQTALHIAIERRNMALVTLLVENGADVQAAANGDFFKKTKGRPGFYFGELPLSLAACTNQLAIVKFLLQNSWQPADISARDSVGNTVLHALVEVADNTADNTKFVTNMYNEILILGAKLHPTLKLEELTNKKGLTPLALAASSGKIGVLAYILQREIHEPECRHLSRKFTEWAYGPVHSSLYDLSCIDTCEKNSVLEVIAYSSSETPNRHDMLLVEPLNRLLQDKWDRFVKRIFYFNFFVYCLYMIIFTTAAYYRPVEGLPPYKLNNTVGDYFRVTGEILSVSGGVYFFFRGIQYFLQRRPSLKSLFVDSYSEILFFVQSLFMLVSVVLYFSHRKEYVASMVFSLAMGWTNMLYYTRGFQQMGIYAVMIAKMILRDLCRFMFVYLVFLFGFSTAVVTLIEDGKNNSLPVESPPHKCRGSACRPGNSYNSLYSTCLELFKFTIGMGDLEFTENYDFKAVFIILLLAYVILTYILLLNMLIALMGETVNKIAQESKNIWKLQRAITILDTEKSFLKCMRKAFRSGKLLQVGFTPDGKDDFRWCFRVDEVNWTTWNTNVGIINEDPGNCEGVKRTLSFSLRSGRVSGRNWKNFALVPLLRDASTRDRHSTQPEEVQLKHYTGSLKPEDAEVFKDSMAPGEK

mTRPV1 T551V = mTRPV1 T551V (Mus musculus, UniProt Q704Y3, T551V); assay: Live-cell calcium fluorescence imaging; format: cell-based; conditions: for Hill slope factor: calcium imaging, T551V
Sequence of mTRPV1 T551V (Q704Y3 whole entry T551V): as the sequence (Q704Y3 whole entry E571A) above, with T551V, A571E counted along it

TRPV1 T551V = TRPV1 T551V (Mus musculus, UniProt Q704Y3, T551V); assay: Single-channel inside-out patch-clamp recording, T551V mutant; format: cell-based; conditions: for Hill slope factor: electrophysiology; for Hill slope factor / open probability: T551V
Sequence of TRPV1 T551V (Q704Y3 whole entry T551V): as the sequence (Q704Y3 whole entry E571A) above, with T551V, A571E counted along it

[2] = psychophysical tests; cited from earlier work
TRPV1 T671S [3] = target: T2, TRPV1 T671S (Mus musculus, UniProt Q704Y3, T671S); conditions: capsaicin stimulation; cited from earlier work
T2 sequence (Q704Y3 whole entry T671S): as the sequence (Q704Y3 whole entry E571A) above, with A571E, T671S counted along it

mTRPV1 E571A = mTRPV1 E571A (Mus musculus, UniProt Q704Y3, E571A); assay: Live-cell calcium fluorescence imaging; format: cell-based
Sequence of mTRPV1 E571A (Q704Y3 whole entry E571A): as the sequence (Q704Y3 whole entry E571A) above

TRPV1 T671V = TRPV1 T671V (Mus musculus, UniProt Q704Y3, T671V); assay: Single-channel inside-out patch-clamp recording, T671V mutant; format: cell-based
Sequence of TRPV1 T671V (Q704Y3 whole entry T671V): as the sequence (Q704Y3 whole entry E571A) above, with A571E, T671V counted along it

WT TRPV1 [4] = target: T1, WT TRPV1; assay: Single-channel inside-out patch-clamp recording, WT channel; format: cell-based; conditions: for Hill slope factor: electrophysiology
[5] = test system: non-transfected HEK293 cells; assay: Calcium imaging control in non-transfected cells; format: cell-based
TRPV1 T671S [6] = target: T2, TRPV1 T671S; assay: Single-channel inside-out patch-clamp recording, T671S mutant; format: cell-based; conditions: most piperine concentrations tested
Summary of the method: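 HEK293 cells transiently transfected (Lipofectamine 2000) with eYFP-fused mouse TRPV1 mutant, used 1–2 days later. Inside-out patches held at 0 mV for 50 ms, stepped to +80 mV for 1 s. Symmetrical 130 mM NaCl, 0.2 mM EDTA, 3 mM HEPES pH 7.2, no Ca2+, 25°C. Filtered at 2.25 kHz, sampled at 10 kHz. Po from Gaussian fits to all-point histograms; patches with >2 channels discarded. Repeated-measures two-way ANOVA.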

Sequence of WT mTRPV1 (Q704Y3 whole entry): as the sequence (Q704Y3 whole entry E571A) above, with A571E counted along it
T1 sequence (Q704Y3 whole entry): as the sequence (Q704Y3 whole entry E571A) above, with A571E counted along it

Structure (SMILES) | EC50 (TRPV1 E571A) | Hill slope factor (TRPV1 E571A) | EC50 (mTRPV1 T551V) | Hill slope factor (mTRPV1 T551V) | EC50 (TRPV1 T551V) | Hill slope factor (TRPV1 T551V) | relative pungency-taste threshold [2] | EC50 (mTRPV1 E571A) | Hill slope factor (mTRPV1 E571A; calcium imaging, E571A) | Hill slope factor (WT TRPV1 [4]; WT) | EC50 (WT mTRPV1) | Hill slope factor (WT mTRPV1; calcium imaging, WT) | other results
Oc1cc2c(cc1O)CN(C(=S)NCCc1ccc(Cl)cc1)CCC2 [CZP, capsazepine] |  |  |  |  |  |  |  |  |  |  |  |  | inhibition of fluorescence intensity increase induced by 10 μM piperine (WT mTRPV1; 10 μM CZP with 10 μM piperine, calcium imaging): almost completely inhibited
COc1cc(CNC(=O)CCCC/C=C/C(C)C)ccc1O [capsaicin] | 1.3 ± 0.03 µM | 3.0 | 1 ± 0.02 µM | 3.3 | 1.4 ± 0.03 µM | 3.3 | 0.6 µM | 1 ± 0.04 µM | 3.0 | 1.9 | 0.1 ± 0.002 µM | 1.9 | maximum open probability (WT TRPV1 [1]): above 90%; channel activity of T671S when stimulated (TRPV1 T671S [3]): wildtype-like activities; currents from the same patches (TRPV1 T671V; capsaicin (10 μM)): robust currents
O=C(/C=C/C=C/c1ccc2c(c1)OCO2)N1CCCCC1 [piperine, Piperine] | 277 ± 36.5 µM | 0.7 | 5.1 ± 0.7 µM | 1.3 | 93.5 ± 15.1 µM | 0.9 | 10.5 µM | 3.5 ± 0.5 µM | 2.2 | 2.2 | 3.3 ± 0.7 µM | 2.2 | Emax (TRPV1 E571A; read-out: maximum activation open probability (estimated)): 22%; non-specific effects in untransfected cells [5]: no detectable non-specific effects; fluorescence signal at 30 μM (mTRPV1 T551V; 30 μM piperine, T551V expressing cells): decreased substantially; open probability (TRPV1 T551V; 10 μM piperine): 12.3 ± 2.2%; open probability (TRPV1 T551V; 30 μM piperine): 25.8 ± 5.1%; perceived pungency level, times lower than capsaicin [2]: 10-to-100 times; fluorescence signal at 30 μM (mTRPV1 E571A; 30 μM piperine, E571A expressing cells): decreased substantially; efficacy (mTRPV1 E571A; calcium imaging, E571A, normalized to 10 μM capsaicin response): 77.1 ± 7.3%; open probability compared with wildtype channels (TRPV1 T671S [6]): significantly lower; channel activity (TRPV1 T671V; 30 μM piperine): no channel activity; EC50 (WT TRPV1 [4]): 252 ± 38.1 µM; open probability (Po) (WT TRPV1 [4]; 30 μM piperine, WT): 10%; maximal Po predicted by extrapolation (WT TRPV1 [4]; WT, extrapolation of Hill fit): about 36%; fluorescence intensity of the cells at 30 μM (WT mTRPV1; 30 μM piperine, WT, consistent with channel desensitization): decreased; efficacy (WT mTRPV1; calcium imaging, WT, normalized to 10 μM capsaicin response): 82.7 ± 5.7%
